Records with an inconclusive call do not appear.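 How the source made its calls, unless noted: active means viability increase at or above a cutoff of the median across tested compounds plus 3 SD (cut at about 8.5% in these data, passing the limit was not always enough); inconclusive means some gains above the cutoff, reason not given; inactive means the rest.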
Columns and labels:
[1] = OD615 S. cerevisiae growth inhibition, permissive medium, pilot counter-assay, permissive growth control for S. cerevisiae lifespan shortening project (AID 705;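 active means growth inhibition above 25% in both replicates, a cutoff set 3 SD above the mean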); conditions: OD615, 24 h, at 10 µM, active compounds read high
Summary of the method: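 System: Engineered DeaD yeast | Buffer or medium: SC raffinose/galactose permissive medium | Doses: 10 µM single dose, 0.25% DMSO | Times: 24 h exposure, 30 °C | Measured by: OD615 turbidity read | Read-out: Yeast growth inhibition indicated by reduced 24 h OD615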

[2] = Restrictive medium S. cerevisiae growth inhibition, OD615, pilot screen of yeast lifespan reduction project, restrictive growth control (AID 706;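 active means growth inhibition above a set limit, 3 SD over mean compound inhibition, in both replicates, cut at about 43% in these data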;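 further: modified DeaD lifespan yeast strain shifted to restrictive glucose medium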); conditions: OD615, 48 h, at 10 µM, active compounds read high
Summary of the method: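 Assay system: engineered S. cerevisiae DeaD strain; Buffer or medium: CSMM-D glucose medium; Dosing: 10 µM compound, 0.25% DMSO; Times: cell pre-growth 4 h, compound exposure 48 h, 30 °C; Detection: absorbance (optical density) measured at 615 nm.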

[3] = viability gain of MRP-1-high H69AR cells under doxorubicin, pilot screen, MRP-1 activator project, CellTiter-Glo, duplicate (AID 807); conditions: H69AR viability with doxorubicin, CellTiter-Glo luminescence; at 10 µM; active compounds read high;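 further: compound pretreatment 18-22 h then 72 h combined with doxorubicin; 0% = doxorubicin alone and 100% = vehicle without doxorubicin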
[4] = growth suppression of beta-catenin knockout HCT116, pilot screen, human colon tumor cells (AID 823;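 active means cell viability at or below a set limit in both duplicate runs, the limit being the all-compound median minus 4 SD, cut at about 23% in these data, passing the limit was not always enough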;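 further: 0% = wells killed by 20 µM Hyamine and 100% = untreated DMSO cell wells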); conditions: CellTiter-Glo, 60 h, at 10 µM, active compounds read low
[5] = growth suppression of PTEN-deleted HCT116, pilot screen, cell-based, HCT116 clonal line, CellTiter-Glo (AID 824;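 active means viability at or below 27.92% in each of two runs, the all-compound median minus 4 SD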;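 further: 0% = 20 µM Hyamine control and 100% = vehicle cell control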); conditions: 60 h, at 10 µM, active compounds read low
[6] = inhibitors of the yeast RAM network, pilot screen, dse1pr::URA3 reporter, 5-FOA selection (AID 869;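 active means inhibition over a set limit, the all-compound mean plus 3 SD, in both replicate runs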;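 further: 0% = DMSO wells with no growth and 100% = 10 µM 1-NA-PP1 with full growth; RAM network block rescues cells from 5-FOA so hits raise OD615 growth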); conditions: S. cerevisiae dse1pr::URA3 5-FOA growth, OD615, 2 d; at 10 µM; active compounds read high; strain carries analog-sensitive mutant Cbk1 kinase
[7] = RAM signaling pathway blockade in yeast – S. cerevisiae, Pdr1DBD-CYC8 efflux-inhibited sensitized strain, primary screen (AID 1298;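 active means RAM network inhibition above 8.4% in each of two replicates, 3 SD over the compound average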;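 further: 0% = DMSO untreated cells without growth and 100% = 10 µM 1-NA-PP1 full growth; higher means more yeast growth rescued from 5-FOA killing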); conditions: S. cerevisiae cbk1-as DSE1-URA3 strain, 5-FOA growth OD615, 2 d; at 50 µM; active compounds read high

CCOC(=O)N1CCN(Cc2nc3c(c(=O)n(C)c(=O)n3C)n2CCC(C)C)CC1
inactive: growth inhibition [1] -5% | growth inhibition [2] -10.9% | viability increase [3] -4.73% | viability [4] 97.3% | viability [5] 99.9% | inhibition [6] 0.37% | RAM network inhibition [7] 8.2%

COc1ccc(S(=O)(=O)N(CC(=O)Nc2ccc3c(c2)OCO3)c2ccccc2OC)cc1
inactive: growth inhibition [1] -20.4% | growth inhibition [2] -13.9% | viability increase [3] -5.32% | viability [4] 69% | viability [5] 79.8% | inhibition [6] 2.13% | RAM network inhibition [7] 6.05%

Cc1ccccc1CN1CCN(CC(=O)NCc2ccccn2)C1=O
inactive: growth inhibition [1] 4.21% | growth inhibition [2] 10.8% | viability increase [3] 1.17% | viability [4] 106% | viability [5] 108% | inhibition [6] -0.32% | RAM network inhibition [7] 1.55%

CNC(=O)CN1C(=O)CSc2ncccc21
inactive: growth inhibition [1] 10.1% | growth inhibition [2] 2.23% | viability increase [3] -0.85% | viability [4] 101% | viability [5] 92.2% | inhibition [6] 1.78% | RAM network inhibition [7] -1.94%

CCN(C(=O)CSc1nnnn1-c1cc(C)ccc1OC)C1CCS(=O)(=O)C1 (centres undefined)
inactive: growth inhibition [1] -6.25% | growth inhibition [2] 4.34% | viability increase [3] -1.65% | viability [4] 99% | viability [5] 94.6% | inhibition [6] 1.56% | RAM network inhibition [7] -1.67%

OCC1(C2=NOC(O)(C(F)(F)F)C2)CCCCC1 (centres undefined)
inactive: growth inhibition [1] -7.57% | growth inhibition [2] -22.3% | viability increase [3] 1.19% | viability [4] 101% | viability [5] 101% | inhibition [6] 2.09% | RAM network inhibition [7] 3.18%

CC1CCCCN1c1nnc(NC(=O)Cn2c(=O)oc3ccccc32)s1 (centres undefined)
inactive: growth inhibition [1] -4.21% | growth inhibition [2] -14.8% | viability increase [3] -1.54% | viability [4] 110% | viability [5] 97.8% | inhibition [6] -0.575% | RAM network inhibition [7] 4.48%

Cc1cc(-c2nnc(-c3cc4ccccc4oc3=O)o2)c(C)n1-c1ccccc1
inactive: growth inhibition [1] -0.055% | growth inhibition [2] -2.88% | viability increase [3] -2.92% | viability [4] 79.7% | viability [5] 79.1% | inhibition [6] 3.04% | RAM network inhibition [7] 3.21%

O=C(c1c(F)cccc1F)N1CCN(c2cccc(C(F)(F)F)c2)CC1
inactive: growth inhibition [1] -7.33% | growth inhibition [2] -6.87% | viability increase [3] 2.86% | viability [4] 83.8% | viability [5] 82.1% | inhibition [6] 0.955% | RAM network inhibition [7] 4.98%

CCOC(=O)c1sc(NC(=O)c2ccco2)nc1-c1ccccc1
inactive: growth inhibition [1] -1.62% | growth inhibition [2] -1.76% | viability increase [3] -2.38% | viability [4] 105% | viability [5] 95.5% | inhibition [6] 4.44% | RAM network inhibition [7] 4.08%

COc1ccc(C2c3c(oc4ccccc4c3=O)C(=O)N2c2ccccn2)cc1 (centres undefined)
inactive: growth inhibition [1] -12.9% | growth inhibition [2] -7.65% | viability increase [3] -0.92% | viability [4] 90.9% | viability [5] 91% | inhibition [6] 3.71% | RAM network inhibition [7] 4.85%

COc1ccccc1C(=O)n1nc(C)cc1C
inactive: growth inhibition [1] -3.16% | growth inhibition [2] -0.83% | viability increase [3] 0.58% | viability [4] 92% | viability [5] 95.8% | inhibition [6] -0.645% | RAM network inhibition [7] 3.78%

CCCCC(=O)Nc1nc(C)c(C(C)=O)s1
inactive: growth inhibition [1] -13.3% | growth inhibition [2] -2.2% | viability increase [3] 0.48% | viability [4] 98.8% | viability [5] 88.7% | inhibition [6] 1.14% | RAM network inhibition [7] -1%

Cc1c(C(=O)NCc2ccco2)sc2nc(-c3ccccc3)cn12
inactive: growth inhibition [1] 3.59% | growth inhibition [2] 10.2% | viability increase [3] -4.77% | viability [4] 78.6% | viability [5] 67.3% | inhibition [6] 0.04% | RAM network inhibition [7] 2.7%

CCOC(=O)c1cnc2ccc(Br)cc2c1NCC(C)O (centres undefined)
inactive: growth inhibition [1] -11.9% | growth inhibition [2] -9.36% | viability increase [3] -4.28% | viability [4] 91.4% | viability [5] 89.2% | inhibition [6] 1.19% | RAM network inhibition [7] 2.79%

COC(=O)c1ccsc1NC(=O)C1COc2ccccc2O1 (centres undefined)
inactive: growth inhibition [1] 6.25% | growth inhibition [2] 8.76% | viability increase [3] -1.07% | viability [4] 92.4% | viability [5] 85.5% | inhibition [6] 0.425% | RAM network inhibition [7] 8.05%

c1cn(CCCNc2ncnc3nc[nH]c23)cn1
inactive: growth inhibition [1] -7.59% | growth inhibition [2] -16.1% | viability increase [3] -1.91% | viability [4] 111% | viability [5] 96.2% | inhibition [6] 0.895% | RAM network inhibition [7] 2.98%

Cc1cnn(C(=O)c2ccccc2Br)c1
inactive: growth inhibition [1] 3.79% | growth inhibition [2] -3.8% | viability increase [3] -1.43% | viability [4] 109% | viability [5] 103% | inhibition [6] -0.355% | RAM network inhibition [7] 1.6%

COc1cccc(NC(=O)Nc2nnc(N3CCCCC3C)s2)c1 (centres undefined)
inactive: growth inhibition [1] -2.52% | growth inhibition [2] -11.5% | viability increase [3] -4.53% | viability [4] 88.8% | viability [5] 97.8% | inhibition [6] 1.83% | RAM network inhibition [7] 4.22%

CCCCOc1ccc(NC(=O)C2CC=CCC2C(=O)O)cc1 (centres undefined)
inactive: growth inhibition [1] -5.44% | growth inhibition [2] -26.4% | viability increase [3] -2.19% | viability [4] 81.9% | viability [5] 79.5% | inhibition [6] 0.51% | RAM network inhibition [7] 0.37%

CCO/C(C)=C1\C(=O)N(CC)c2ccccc21
inactive: growth inhibition [1] -9.62% | growth inhibition [2] -5.21% | viability increase [3] -1.57% | viability [4] 96.7% | viability [5] 97.2% | inhibition [6] -0.745% | RAM network inhibition [7] 2.08%

COc1cc2[nH]c(=O)n(CCCCCC(=O)N3CCN(c4ccccc4)CC3)c(=O)c2cc1OC
inactive: growth inhibition [1] -20.4% | growth inhibition [2] -2.1% | viability increase [3] -4.46% | viability [4] 58.5% | viability [5] 52.5% | inhibition [6] 1.25% | RAM network inhibition [7] 0.58%

CC(=O)N1CCC(Nc2ccc(C)cc2)CC1
inactive: growth inhibition [1] -15.6% | growth inhibition [2] -9.18% | viability increase [3] 0.99% | viability [4] 101% | viability [5] 97.3% | inhibition [6] -0.41% | RAM network inhibition [7] 1.48%

CCCCNc1cc(=O)n(C)c(=O)[nH]1
inactive: growth inhibition [1] -12.2% | growth inhibition [2] -4.46% | viability increase [3] -0.6% | viability [4] 104% | viability [5] 96.5% | inhibition [6] 1.55% | RAM network inhibition [7] 2.98%

O=C(Nc1ccc(Cl)cn1)c1cccc(F)c1
inactive: growth inhibition [1] -8.65% | growth inhibition [2] 3.83% | viability increase [3] -5.84% | viability [4] 37% | viability [5] 33.9% | inhibition [6] 0.27% | RAM network inhibition [7] 1.17%

Cc1cccc(N2CCN(S(C)(=O)=O)CC2)c1C
inactive: growth inhibition [1] -14.5% | growth inhibition [2] -14.1% | viability increase [3] -0.12% | viability [4] 108% | viability [5] 95.3% | inhibition [6] 0.76% | RAM network inhibition [7] 5.4%

Cc1ccccc1-c1nc(CN2CCC(C(=O)N3CCN(c4ccccn4)CC3)CC2)c(C)o1
inactive: growth inhibition [1] -7.71% | growth inhibition [2] -18.8% | viability increase [3] -5.67% | viability [4] 61.6% | viability [5] 67.7% | inhibition [6] 1.33% | RAM network inhibition [7] -0.47%

CN1CCN(c2ccccc2NC(=O)C(Cc2ccccc2)n2cccc2)CC1 (centres undefined)
inactive: growth inhibition [1] -7.49% | growth inhibition [2] -4.39% | viability increase [3] -7.39% | viability [4] 55.6% | viability [5] 59.3% | inhibition [6] 2.68% | RAM network inhibition [7] 4.23%

CCOC(=O)c1[nH]c(C)c(C(=O)NCCN2CCOCC2)c1C
inactive: growth inhibition [1] -3.9% | growth inhibition [2] -8.41% | viability increase [3] -1.39% | viability [4] 103% | viability [5] 97.7% | inhibition [6] 0.85% | RAM network inhibition [7] -0.87%

O=C(C1Cc2ccccc2O1)N1CCCCC1 (centres undefined)
inactive: growth inhibition [1] -0.465% | growth inhibition [2] 2.46% | viability increase [3] -1.5% | viability [4] 103% | viability [5] 101% | inhibition [6] 0.17% | RAM network inhibition [7] 4.37%

Cc1ccc(C2CC(c3ccc(F)cc3)Nc3nc(N)nn32)cc1 (centres undefined)
inactive: growth inhibition [1] -3.28% | growth inhibition [2] 5.93% | viability increase [3] -3.44% | viability [4] 99.8% | viability [5] 86.7% | inhibition [6] 0.25% | RAM network inhibition [7] 2.86%

N#CC1=C2SCN(Cc3ccccc3)CN2C(=O)CC1c1ccccc1F (centres undefined)
inactive: growth inhibition [1] -3.35% | growth inhibition [2] 15.7% | viability increase [3] -4.34% | viability [4] 90.4% | viability [5] 88.4% | inhibition [6] 1.01% | RAM network inhibition [7] 2.49%

CC(=O)c1ccc(OCC(O)CN2C(C)CCCC2C)cc1 (centres undefined)
inactive: growth inhibition [1] -1.28% | growth inhibition [2] -5.97% | viability increase [3] -0.1% | viability [4] 97.8% | viability [5] 98.1% | inhibition [6] 0.78% | RAM network inhibition [7] 1.46%

NC(=O)C1CCN(C(=O)C2CCN(S(=O)(=O)c3ccccc3)CC2)CC1
inactive: growth inhibition [1] -2.18% | growth inhibition [2] 12.3% | viability increase [3] -1.4% | viability [4] 102% | viability [5] 105% | inhibition [6] 1.06% | RAM network inhibition [7] 0.84%

CCCCOc1ccc(/C(N)=N/O)cc1
inactive: growth inhibition [1] 7.3% | growth inhibition [2] 0.775% | viability increase [3] -5.85% | viability [4] 93.5% | viability [5] 93.7% | inhibition [6] 0.44% | RAM network inhibition [7] 1.83%

O=C1NCCCC1C(=O)NCCN1C(=O)CCC1=O (centres undefined)
inactive: growth inhibition [1] -14.3% | growth inhibition [2] -7.9% | viability increase [3] 0.1% | viability [4] 96.7% | viability [5] 96% | inhibition [6] 1.04% | RAM network inhibition [7] 3.29%

CCOC(=O)CCc1n[nH]c(=O)[nH]c1=O
inactive: growth inhibition [1] -3.33% | growth inhibition [2] 5.9% | viability increase [3] -0.23% | viability [4] 102% | viability [5] 104% | inhibition [6] 1.46% | RAM network inhibition [7] 0%

Reference: PubChem BioAssay
